TAAR1 antag = antagonists of human TAAR1; CHO RD-HGA16 TAAR1, Fluo-8 calcium fluorescence, antagonist; inhibition, % at 3 µM; 360,000 tested, 1.5% active; AID 624466;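 active = inhibition above a per-plate cutoff, the mean inhibition of test compounds on that plate plus 3 SD, cut at about 49% in these data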;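 also: 0% = DMSO plus EC80 beta-PEA response and 100% = DMSO alone without agonist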
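Material: RD-HGA16 CHO cells with stable hTAAR1 and Gα16; Dosing: single nominal final test compound concentration of 3 µM; Schedule: seeding 17-24 h prior, 75-min 37 °C, 30-min RT dye loading; Detection: kinetic Fluo-8 calcium fluorescence measurement; Measure: % inhibition from peak post-agonist over basal fluorescence ratio; Benchmarks: vehicle and agonist controls.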
MPTP inh = permeability transition pore inhibition. isolated mouse mitochondria, Ca2+ swelling absorbance, 30 min. inhibition, % at 10 µM. 360,000 tested, 1.4% active;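 active = inhibition of 50% or more, scaled per plate between neutral and stimulator controls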;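 also: 0% = DMSO wells given calcium and 100% = 1 mM EGTA wells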
DAGLB inh = blocks human DAGLB lipase activity. HEK293T DAGLB membrane lysate, EnzChek fluorogenic substrate. inhibition, % at 5.17 µM. 340,000 tested, 0.059% active. AID 504411; in the data active = inhibition above about 34%;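 also: 0% = enzyme with vehicle and 100% = wells lacking enzyme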
Target sequence (Q8NCG7 whole entry, looked up): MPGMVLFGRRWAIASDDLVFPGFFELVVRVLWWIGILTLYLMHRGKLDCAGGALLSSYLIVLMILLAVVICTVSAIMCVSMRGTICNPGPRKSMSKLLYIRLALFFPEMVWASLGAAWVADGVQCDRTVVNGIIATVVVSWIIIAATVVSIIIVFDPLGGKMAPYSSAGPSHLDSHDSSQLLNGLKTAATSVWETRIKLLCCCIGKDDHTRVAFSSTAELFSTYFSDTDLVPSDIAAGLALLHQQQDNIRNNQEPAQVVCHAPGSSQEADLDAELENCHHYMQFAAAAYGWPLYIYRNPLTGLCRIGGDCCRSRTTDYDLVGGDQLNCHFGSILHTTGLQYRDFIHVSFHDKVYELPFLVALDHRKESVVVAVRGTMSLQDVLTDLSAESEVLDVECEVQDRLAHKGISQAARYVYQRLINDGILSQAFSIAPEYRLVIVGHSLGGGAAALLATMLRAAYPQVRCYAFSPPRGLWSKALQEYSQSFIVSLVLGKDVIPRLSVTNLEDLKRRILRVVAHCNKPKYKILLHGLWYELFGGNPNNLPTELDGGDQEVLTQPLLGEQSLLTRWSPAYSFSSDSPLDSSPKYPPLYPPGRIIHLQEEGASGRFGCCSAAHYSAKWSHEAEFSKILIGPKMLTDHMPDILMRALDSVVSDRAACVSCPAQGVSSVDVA
GPR7 antag = antagonists of human GPR7 (neuropeptides B/W receptor 1); P48145; GPR7-expressing cells, fluorescence antagonist assay; inhibition, % at 4.4 µM; 290,000 tested, 1.1% active; in the data active = inhibition above about 16%, passing the limit was not always enough;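 also: cells stimulated with the agonist NPW; 0% = agonist with vehicle and 100% = vehicle without agonist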
TAAR1 agonist = agonists of human TAAR1; activation, % at 3 µM; CHO RD-HGA16 TAAR1, Fluo-8 calcium fluorescence; vehicle wells 0%, saturating PEA agonist 100%; AID 624467; 360,000 tested, 0.99% active; Q96RJ0;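 active = activation above the mean activation of all test compounds in the run plus 3 SD, cut at about 38% in these data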
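System: CHO-derived RD-HGA16 cells with stable Gα16 and human TAAR1. Times: 17-24 h plating, Fluo-8 75 min 37 °C, 30 min RT. Measured by: calcium-sensitive Fluo-8 signal, excitation 470-495, emission 515-575 nm. Read-out basis: % activation relative to PEA EC100 response. Control set: DMSO and PEA EC100. Repeats: no replicates (n 1).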
The depositor's hits bear a star; x = no result shown. Most compounds without a hit are left out; they make up all but 4% or so of the library.

SMILES | TAAR1 antag | MPTP inh | DAGLB inh | GPR7 antag | TAAR1 agonist
COCCCNC(=S)N1CCN(c2nc(-c3ccc(F)cc3)cs2)CC1 | 52* | 40 | -5 | 12 | 9
Cc1[nH]c2ccccc2c1C(=O)COC(=O)c1ccccc1O | 65* | 2 | -3 | x | 12
NC(Cc1ccccc1)c1csc(Nc2ccc(C(F)(F)F)cn2)n1 (centres undefined) | 20 | 3 | x | x | 41*
c1ccc(CCNc2ncnc3scc(C4COc5ccccc5O4)c23)cc1 (centres undefined) | 71* | 15 | -7 | -17 | 18
Cc1ccc(-n2cc(-c3ccccc3)c3c(N4CCOCC4)ncnc32)cc1 | 54* | 1 | -7 | -16 | 6
CCCn1cnc2c(=S)nc(N)[nH]c21 | -7 | -1 | 4 | 18* | 2
O=[N+]([O-])c1ccc(Sc2cccc[n+]2[O-])c2nonc12 | 41 | 5 | 1 | 20* | 25
COc1ccc(CCNC(=O)CCN2C(=O)[C@@H]3Cc4ccccc4CN3C2=O)cc1OC | 50* | -3 | 1 | -14 | 16
COC(=O)[C@]1(Cc2ccccc2)NC=C(C(=O)c2ccc(F)cc2)[C@@H]1c1ccccc1 | 4 | x | x | x | 1
COc1ccc(C(CCNCc2ccc(OC(C)C)cc2)c2ccccc2OC)cc1 (centres undefined) | 38 | 3 | -8 | 33 | 38*
COc1ccc(S(=O)(=O)Nc2ccc(F)c(F)c2)cc1Cl | -25 | 6 | 2 | -3 | 4
Cc1cccc(C(O)c2ncc(-c3ccccc3)[nH]2)c1C (centres undefined) | -1 | -2 | x | x | 3
Cc1ccc(S(=O)(=O)N(C)C)cc1NC(=S)Nc1cccc2ccccc12 | -2 | 2 | 1 | 46* | 1
COc1ccc(OC)c(C(O)c2ncc(-c3cccc4ccccc34)[nH]2)c1 (centres undefined) | 7 | 1 | x | x | 4
COc1cccc(NC(=S)NC(=O)/C=C/c2ccc(F)cc2)c1 | 1 | 1 | -5 | 6 | -1
CCOC(=O)COc1ccccc1/C=N\NC(=O)c1cc2c(ccc3ccccc32)o1 | 49* | -1 | -7 | -5 | 4
Cc1ccccc1-c1cc(C(=O)Nc2sc(C)c(C)c2C(N)=O)c2ccccc2n1 | 50* | -2 | -1 | -3 | 18
O=C(c1ccc(Cl)cc1)N1CCN(CCc2ccccn2)CC1 | -15 | -1 | -7 | 6 | 2
O=C(Nc1nnc(SCc2ccc(F)cc2)s1)C1CC(=O)N(c2ccc3c(c2)OCCO3)C1 (centres undefined) | -4 | 0 | 1 | -14 | 38*
CC(=O)c1ccc(NC(=O)c2ccc3c(=O)n4c(nc3c2)CCCCC4)cc1 | 8 | 0 | 2 | 2 | 7
CCN1CCC(O)(/C=C/c2ccc(C(C)C)cc2)C(C(=O)/C=C/c2ccc(C(C)C)cc2)C1 (centres undefined) | 24 | 35 | 3 | x | 40*
CC1CC2(C)Oc3ccccc3CC2C(C)C1CNCCCN(C)C (centres undefined) | 0 | -11 | 0 | 44* | 0
COc1ccc(CS(=O)(=O)/C(Cl)=C(/Cl)C(=O)Nc2ccc(OC)nc2)cc1 | x | -1 | 13 | 39* | x
N=c1n(CCN2CCCCC2)c2ccccc2n1CC(O)c1ccc(Cl)c(Cl)c1 (centres undefined) | 2 | 4 | 3 | 36* | 18
N#Cc1c(N)n[nH]c1Cc1cccc2ccccc12 | -5 | 0 | -3 | x | 0
SMILES | TAAR1 antag | MPTP inh | DAGLB inh | GPR7 antag | TAAR1 agonist
CC(=O)Oc1cc(C)c(Cl)c2c(OC(C)=O)cc(C(C)=O)c(O)c12 | -3 | x | x | x | 2
COc1ccc2nc(-c3ccccc3)cc(C(=O)OCC(=O)N3CCCCC3)c2c1 | 56* | 0 | -10 | x | 3
CCc1cccc2c(C(=O)COC(=O)[C@@H]3CC(O)CN3S(=O)(=O)c3ccccc3[N+](=O)[O-])c[nH]c12 (some centres undefined) | 56* | 1 | 1 | x | 11
C/C(CC(C)(C)C1CCCCC1)=N\NC(N)=S | 7 | 0 | -3 | 37* | 13
CCOc1ccccc1C1C2=C(COC2=O)Nc2cc3c(cc21)OCO3 (centres undefined) | -3 | 2 | -3 | 16 | 9
CCN(CC)S(=O)(=O)c1cc(C(=O)n2cccn2)c(Cl)cc1Cl | -27 | 0 | 4 | 19* | -2
COc1cccc(NC(=O)Nc2ccncc2)c1 | -9 | 12 | 2 | 2 | 17
COc1ccc(NS(=O)(=O)c2ccc(N3CCOCC3)c(NC(=O)c3ccco3)c2)cc1 | -27 | 3 | -1 | -10 | 5
CCN(CC)c1ccc(/C=N/N=C(c2ccccc2)c2ccccc2)c(O)c1 | 3 | 5 | -7 | -9 | -1
O=C(NCCc1cccs1)C1CCC(=O)N(CCc2cccc(F)c2)C1 (centres undefined) | -10 | 0 | 1 | -4 | 42*
COc1cccc(C(NC(C)=O)c2nc(-c3cccc(C(C)C)c3)cs2)c1 (centres undefined) | -14 | -1 | x | x | 12
O=C(Nc1ccc(N2CCN(C(=O)c3ccco3)CC2)cc1)c1ccc2c(c1)OCO2 | 12 | -1 | 1 | 0 | 8
CCCCOc1cccc(C(=O)N(Cc2ccco2)C2CCS(=O)(=O)C2)c1 (centres undefined) | 3 | -1 | -1 | 5 | 3
O=C(NC(=S)NCc1ccc(Cl)cc1Cl)c1ccco1 | -10 | -1 | -5 | x | 0
COC(=O)C(CC(C)C)N(Cc1ccc(Br)cc1)S(=O)(=O)CCl (centres undefined) | 19 | x | x | x | 2
CC(=O)Nc1cc(-c2cccc(C(=O)N(C)C)c2)cn2c(-c3ccc(C(C)=O)cc3)cnc12 | -1 | -2 | x | x | 7
Cc1ccc(C(=O)OCc2cc3ccccc3[nH]c2=O)cc1 | 33 | -1 | -2 | 1 | 42*
COc1ccc(-c2csc(NC(=S)NC(=O)c3cccs3)n2)cc1OC | 50* | 4 | -2 | -16 | 4
O=C(Cc1ccc(Br)cc1)Nc1ccc(S(=O)(=O)N2CCCC2)cc1 | 6 | 0 | -2 | -2 | 38*
CC(C)c1ccc(/C=C(\c2nc3ccccc3[nH]2)S(=O)(=O)c2ccccc2)cc1 | -25 | 5 | -2 | 28* | 5
Cc1ccc(-c2nc(=S)c3c(n2Cc2ccco2)CC(C)(C)OC3)cc1 | x | 2 | 6 | 17* | x
